Data taken from ChEMBL document CHEMBL3414425, “Synthesis and biological evaluation of new imidazo[2,1-b][1,3,4]thiadiazole-benzimidazole derivatives” (Eur J Med Chem, 2015).
In brackets after ≈: the same amount, converted by molar mass. Activity calls are given as the source filed them. No cut-off for these calls is given here.

Tests used:
[1] = test system: Mycobacterium tuberculosis; assay: Antitubercular activity against Mycobacterium tuberculosis H37Rv ATCC 27294/XDR-TB incubated for 28 days by agar dilution method; type: functional; details: 672 h
Procedure, shortened: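 Agar dilution: two-fold dilutions in Middlebrook 7H11 agar with OADC. Inoculum from fresh 7H11/OADC slants adjusted to 1 mg/mL wet weight in 0.05% Tween 80 saline, diluted 10^-2 (~10⁷ cfu/mL); 5 µL spotted per tube. Incubated 37 °C; MIC, lowest concentration fully inhibiting growth, read after 28 days, in triplicate.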

[2] = test system: Escherichia coli; assay: Antibacterial activity against Escherichia coli at 1 mg/ml incubated for 18 hrs by well plate technique; type: functional; details: read-out: DIZ
Procedure, shortened: (§1)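 Bacteria kept on nutrient agar at 37 °C, grown statically in nutrient broth (start ~10-100 cfu/mL) at 37 °C for 18-24 h. Suspensions diluted in saline and spread on nutrient agar, then wells cut with a cork borer. Compound in DMSO at 1 or 0.5 mg/mL added to wells, 37 °C, 18 h. Inhibition zone diameter measured minus DMSO value; triplicate; streptomycin standard.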

[3] = test system: Escherichia coli; assay: Antibacterial activity against Escherichia coli at 0.5 mg/ml incubated for 18 hrs by well plate technique; type: functional; details: read-out: DIZ; procedure, shortened: as §1
[4] = test system: Staphylococcus aureus; assay: Antibacterial activity against Staphylococcus aureus at 1 mg/ml incubated for 18 hrs by well plate technique; type: functional; details: read-out: DIZ; procedure, shortened: as §1
[5] = test system: Staphylococcus aureus; assay: Antibacterial activity against Staphylococcus aureus at 0.5 mg/ml incubated for 18 hrs by well plate technique; type: functional; details: read-out: DIZ; procedure, shortened: as §1
[6] = test system: Pseudomonas aeruginosa; assay: Antibacterial activity against Pseudomonas aeruginosa at 1 mg/ml incubated for 18 hrs by well plate technique; type: functional; details: read-out: DIZ; procedure, shortened: as §1
[7] = test system: Pseudomonas aeruginosa; assay: Antibacterial activity against Pseudomonas aeruginosa at 0.5 mg/ml incubated for 18 hrs by well plate technique; type: functional; details: read-out: DIZ; procedure, shortened: as §1
[8] = test system: Salmonella typhi; assay: Antibacterial activity against Salmonella typhi at 1 mg/ml incubated for 18 hrs by well plate technique; type: functional, Salmonella enterica subsp. enterica serovar Typhi; details: for zone of inhibition at 1000 µg/mL: Salmonella enterica, read-out: DIZ
Procedure, shortened: (§2)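 Well diffusion on nutrient agar; strains kept on nutrient agar at 37 °C, grown statically in nutrient broth 18-24 h at 37 °C, diluted in saline, 0.1 ml spread per plate. Compounds in DMSO at 1 and 0.5 mg/mL added to cork-bored wells; 18 h at 37 °C. Inhibition zone diameter measured, DMSO value subtracted; triplicate; streptomycin reference.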

[9] = test system: Salmonella typhi; assay: Antibacterial activity against Salmonella typhi at 0.5 mg/ml incubated for 18 hrs by well plate technique; type: functional, Salmonella enterica subsp. enterica serovar Typhi; details: for zone of inhibition at 500 µg/mL: Salmonella enterica, read-out: DIZ; procedure, shortened: as §2
[10] = test system: Aspergillus flavus; assay: Antifungal activity against Aspergillus flavus at 1 mg/ml incubated for 3 days; type: functional; details: 72 h, read-out: IZ
Procedure, shortened: (§3)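 Well plate method on potato dextrose agar. Fungal stock suspended in distilled water with Tween 80 and swabbed over plates. Samples in DMSO at 1 and 0.5 mg/mL added to wells, incubated 25 °C for 3 days, then scored for inhibition zones; fluconazole standard.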

[11] = test system: Aspergillus flavus; assay: Antifungal activity against Aspergillus flavus at 0.5 mg/ml incubated for 3 days; type: functional; details: 72 h, read-out: IZ; procedure, shortened: as §3
[12] = test system: Chrysosporium keratinophilum; assay: Antifungal activity against Chrysosporium keratinophilum at 1 mg/ml incubated for 3 days; type: functional; details: 72 h, read-out: IZ; procedure, shortened: as §3
[13] = test system: Chrysosporium keratinophilum; assay: Antifungal activity against Chrysosporium keratinophilum at 0.5 mg/ml incubated for 3 days; type: functional; details: 72 h, read-out: IZ; procedure, shortened: as §3
[14] = test system: Candida albicans; assay: Antifungal activity against Candida albicans at 1 mg/ml incubated for 3 days; type: functional; details: 72 h, read-out: IZ; procedure, shortened: as §3
[15] = test system: Candida albicans; assay: Antifungal activity against Candida albicans at 0.5 mg/ml incubated for 3 days; type: functional; details: 72 h, read-out: IZ; procedure, shortened: as §3
[16] = Antioxidant activity assessed as DPPH radical scavenging activity incubated for 10 mins by UV-visible spectrometry; type: physicochemical
Procedure, shortened: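 DPPH free-radical scavenging; absorbance read at 517 nm against a methanol blank. % scavenging = (A control − A sample)/A control × 100.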

[17] = Cytotoxicity against African green monkey Vero cells assessed as growth inhibition at 62.5 ug/ml after 72 hrs by MTT assay; type: cell-based; details: chlorocebus sabaeus, read-out: GI
Procedure, shortened: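 Vero cells grown in MEM + 10% FBS at 37 °C, 5% CO2. Seeded ~10,000 cells/well, 24 h to a partial monolayer. Compounds in DMSO diluted in MEM + 2% FBS (1 mg/ml stock, two-fold dilutions) for 72 h. MTT 3 h, formazan dissolved in propanol, A540. % inhibition = 100 − (mean OD test/mean OD control × 100).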

[18] = Salmonella enterica subsp. enterica serovar Typhi

Row | Structure (SMILES) | MIC [1] [mg/L] | zone of inhibition at 1000 µg/mL [2] [mm] | zone of inhibition at 500 µg/mL [3] [mm] | zone of inhibition at 1000 µg/mL [4] [mm] | zone of inhibition at 500 µg/mL [5] [mm] | zone of inhibition at 1000 µg/mL [6] [mm] | zone of inhibition at 500 µg/mL [7] [mm] | zone of inhibition at 1000 µg/mL [8] [mm] | zone of inhibition at 500 µg/mL [9] [mm] | zone of inhibition at 1000 µg/mL [10] [mm] | zone of inhibition at 500 µg/mL [11] [mm] | zone of inhibition at 1000 µg/mL [12] [mm] | zone of inhibition at 500 µg/mL [13] [mm] | zone of inhibition at 1000 µg/mL [14] [mm] | zone of inhibition at 500 µg/mL [15] [mm] | inhibition (INH) [16] [%] | inhibition at 72 h, 62.5 ug/ml [17] [%] | diameter of the inhibition zone (DIZ) [8, 18] | diameter of the inhibition zone (DIZ) [9, 18]
1 | Cc1nn2c(-c3nc4cc(Cl)ccc4[nH]3)c(-c3ccc(Cl)cc3)nc2s1 | 3.12 (≈ 7.81 µM) | 4 | 2 | 3 | 2 | 4 | 1 | 4 | 2 | 3 | 1 | 5 | 3 | 4 | 2 | 78.8 | 7.12 | – | –
2 | Cc1nn2c(-c3nc4ccccc4[nH]3)c(-c3ccc(F)cc3)nc2s1 | 6.25 (≈ 17.9 µM) | 4 | 3 | 2 | 1 | 3 | 2 | 2 | 1 | 3 | 2 | 4 | 3 | 2 | 1 | 19.9 | 10.6 | – | –
3 | Cc1ccc(-c2nn3c(-c4nc5cc(Cl)ccc5[nH]4)c(-c4ccc(Cl)cc4)nc3s2)cc1 | 3.12 (≈ 6.56 µM) | 4 | 2 | 5 | 3 | 3 | 2 | – | – | 5 | 2 | 3 | 1 | 6 | 4 | 65.7 | 7.4 | inactive | inactive
4 | Cc1ccc(-c2nn3c(-c4nc5cc([N+](=O)[O-])ccc5[nH]4)c(-c4ccc(F)cc4)nc3s2)cc1 | 6.25 (≈ 13.3 µM) | 4 | 2 | 4 | 2 | 3 | 2 | 4 | 1 | 5 | 2 | 4 | 2 | 5 | 2 | 22.3 | 10.5 | – | –
